Compound activity (PubChem)
An excerpt weighted towards active compounds, which were near 2.5% of everything screened.
NALP3 yeast inh: NALP3 inhibition in yeast; Yeast reconstituted NLRP3/ASC/caspase-1, beta-gal luminescence, 24 h; inhibition, % at 10 µM; 330,000 compounds, 0.39% hits;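 active = inhibition of 50% or more; inactive = inhibition below 50%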;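 note: plate controls were induced DMSO wells for no effect and uninduced yeast grown without galactose for full effect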
Bfl-1 A1 inh: inhibitors of the anti-apoptotic protein A1, read as caspase activation | MEF A1-2A-BIM cells, Caspase-Glo 3/7 luminescence, 3 h; percent of clofoctol response, vehicle zero | caspase activation, % (no concentration beside the values) | 330,000 compounds, 0.066% hits | AID 2462;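 active = over half of replicate activation scores above 10%, or exactly half above 10 with the replicate mean above 10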
NALP1 yeast inh: NALP1 inhibition; inhibition, % at 10 µM; 280,000 compounds, 0.61% hits; S. cerevisiae NALP1/ASC/caspase-1 growth, X-gal OD620, 72 h; AID 2071; in the data active = inhibition mostly above about 24%, no sharp cut-off; inactive = mostly below about 32%
MC4R ag barr: human MC4R agonism via beta-arrestin. P32245. U2OS MC4R beta-arrestin complementation, luminescence; percent of melanotan II response, DMSO zero. activation, % at 8.9 µM. 360,000 compounds, 0.98% hits. AID 540308;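 active = activation above a per-plate cutoff, the mean activation of sample wells on that plate plus 3 SD, cut at about 8% in these data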
Target sequence (P32245 whole entry, looked up): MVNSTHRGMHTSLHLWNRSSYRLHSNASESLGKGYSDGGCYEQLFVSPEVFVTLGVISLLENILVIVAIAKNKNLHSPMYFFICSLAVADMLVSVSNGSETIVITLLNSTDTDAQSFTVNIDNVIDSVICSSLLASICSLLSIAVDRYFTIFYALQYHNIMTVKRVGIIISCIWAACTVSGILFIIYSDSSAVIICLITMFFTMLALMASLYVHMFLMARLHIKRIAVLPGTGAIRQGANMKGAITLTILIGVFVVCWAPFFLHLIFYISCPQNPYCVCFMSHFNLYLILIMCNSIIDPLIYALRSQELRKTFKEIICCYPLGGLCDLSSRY
MC4R antagonist: blocks human MC4R cAMP signaling | P32245 | MC4R-expressing cells, MTII-stimulated cAMP, LANCE TR-FRET | inhibition, % at 6.5 µM | 360,000 compounds, 0.48% hits | AID 540295;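 active = inhibition above its plate's cutoff, the mean of tested wells on that plate plus 3 SD, cut at about 29% in these data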;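 note: 0% = Melanotan II alone and 100% = Melanotan II plus saturating MCL0020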
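Test system: U2OS cells stably expressing human melanocortin 4 receptor (MC4R); also added: Melanotan II challenge; compound: 6.5 µM single dose; timing: 30-min compound preincubation, 1-h Melanotan II challenge, 1-h detection, room temperature; signal: Eu-cAMP/anti-cAMP TR-FRET, emission 671 nm; repeats: one well per compound, no replicates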
Tb MetRS inh: blocks T. brucei methionyl-tRNA synthetase activity | purified T. brucei MetRS, ATP depletion, Kinase-Glo luminescence | inhibition, % at 11.9 µM | 360,000 compounds, 0.4% hits | AID 624268;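 active = inhibition above a per-plate cutoff of the control wells' mean inhibition plus 3 SD, cut at about 5.5% in these data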;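 note: 0% = DMSO wells median and 100% = median of wells with control inhibitor compound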
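Dosing: 11.9 µM compound single dose, 0.9% DMSO; Assay system: purified T. brucei MetRS enzyme; Measured by: Kinase-Glo luciferase luminescence reporting remaining unconsumed ATP; Schedule: 15 min plus 2 h at 25 °C.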
cAMP nonselect: counter-screen for MC4R antagonists: nonselective cAMP signaling inhibitors; inhibition, % at 6.5 µM; 1,600 compounds, 26% hits; shares compounds with MC4R antagonist; parental U2OS, forskolin cAMP, LANCE TR-FRET;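 active = mean inhibition over triplicates above the low-control well mean plus 3 SD, set per campaign, cut at about 13% in these data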;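 note: signal is single emission at 671 nm which falls as cellular cAMP rises; 0% = forskolin-stimulated wells and 100% = buffer without forskolin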
MC4R cAMP antag: human MC4R cAMP antagonism confirmation; shares compounds with MC4R antagonist; MC4R-expressing cells, MTII-stimulated cAMP, TR-FRET; inhibition, % at 6.5 µM; 1,600 compounds, 27% hits; in the data active = inhibition above about 29%;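 note: 0% = agonist stimulated wells alone and 100% = agonist stimulated wells plus saturating reference antagonist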
The depositor's hits bear a star; · = no result given.

SMILES	NALP3 yeast inh	Bfl-1 A1 inh	NALP1 yeast inh	MC4R ag barr	MC4R antagonist	Tb MetRS inh	cAMP nonselect	MC4R cAMP antag
Cc1cc(N2CCCC2=O)ccc1S(=O)(=O)Nc1c(C)nn(C)c1C	3	0	6	0	34*	0	1	12
COC(=O)C1CC2=C(CCCC2=O)N(c2ccccc2)C1=O (stereo not drawn)	·	·	·	0	2	0	·	·
NS(=O)(=O)c1ccc(NC(=O)COC(=O)CSc2n[nH]c(-c3ccccc3)n2)cc1	2	0	-7	-1	39*	0	9	-3
CCOC(=O)c1cnc2ccccc2c1Nc1cccc(C(=O)O)c1	-10	0	28	0	39*	1	13*	20
CC(C)CC1C(=O)N(Cc2cn(CCC3OCCCO3)nn2)CCS(=O)(=O)N1Cc1ccc(-c2cccc(N(C)C)c2)cc1 (stereo not drawn)	·	·	·	4	9	-2	·	·
COc1ccc(-c2c3c([nH]c(=S)c2C#N)CCC3)cc1	·	·	9	0	88*	-1	20*	35*
Cc1cccc(C(=O)NC2=NCCS2)c1	16	1	16	1	33*	0	-1	4
CC(=O)Nc1cc(-c2ccccc2N(C)C)cn2c(-c3ccc(S(C)(=O)=O)cc3)cnc12	·	·	·	3	14	0	·	·
COc1ccc(-c2ccc(C#N)c(SCC(=O)NC3CC3)n2)cc1OC	13	0	24	1	1	0	·	·
N#Cc1ccc(CN2CCN(C(=O)c3cc(C4CC4)nn3-c3ccccc3)CC2)cc1	15	0	·	1	6	0	·	·
O=C(CNC(=O)/C(=C\c1ccc(Br)cc1)NC(=O)c1ccccc1)OCc1ccccc1	15	0	18	-3	40*	-1	19*	48*
Cc1cc2nc(CSc3ccc(Cl)cc3)cc(=O)n2[nH]1	9	0	-7	1	29*	1	-3	-7
CCn1nnnc1NCc1ccc(OCc2c(F)cccc2Cl)c(OC)c1	-22	1	-12	0	32*	0	-3	7
CC1CC(Nc2ccccc2)c2ccccc2N1C(=O)c1ccncc1 (stereo not drawn)	-3	1	8	-1	34*	0	3	5
O=[N+]([O-])c1ccc(Sc2cccc[n+]2[O-])c2nonc12	·	·	3	-3	48*	1	42*	60*
CSCCC(NC(=O)c1cccc(C)c1)C(=O)OCC(=O)NC(=O)c1cccn1C (stereo not drawn)	3	-3	20	-1	11	0	·	·
COc1cccc(CN2CCNC(=O)C2CC(=O)N(C)CC2CCOCC2)c1 (stereo not drawn)	15	1	16	-2	2	0	·	·
COc1cccc(OCc2ccc(Cn3nc(NC(=O)NCCc4ccc(OC)c(OC)c4)c4ccccc43)cc2)c1	·	·	·	0	9	0	·	·
NC(=S)Nc1cccc(F)c1	-2	-1	-17	1	29*	0	-3	-4
COC(=O)CSc1nnc(-c2ccc(OC)c(OC)c2)o1	15	0	-6	-2	16	0	·	·
COC(=O)CSC1=C(C#N)C(c2ccc(C(C)C)cc2)CC(=O)N1 (stereo not drawn)	12	0	-7	0	15	-1	·	·
CCC/C=C/c1ccc(CN2C(C(C)C)C(=O)N(Cc3cn(CCC4OCCCO4)nn3)CCS2(=O)=O)cc1 (stereo not drawn)	·	·	·	3	6	0	·	·
O=C(Nc1nc2ccccc2[nH]1)c1ccc(Cl)c(S(=O)(=O)N2CCCC2)c1	-1	-2	-5	-1	29*	1	11	7
O=C1NC[C@H](c2ccccc2)OC(=O)[C@@H](Cc2ccc(F)cc2)C/C=C\C[C@H]1CC(=O)N(CCO)Cc1ccccc1	21	1	·	-1	45*	0	2	22
COCCNC(=O)CCc1c(C)nc2nc(-c3cc(OC)cc(OC)c3)nn2c1C	-2	0	5	0	29*	0	1	-17
SMILES	NALP3 yeast inh	Bfl-1 A1 inh	NALP1 yeast inh	MC4R ag barr	MC4R antagonist	Tb MetRS inh	cAMP nonselect	MC4R cAMP antag
O=C(NC(Cc1c[nH]c2ccccc12)C(=O)N/N=C/c1ccc(Cl)cc1)c1cccs1 (stereo not drawn)	5	-1	5	0	30*	0	2	7
CC1(C)CC(=O)C(C=NCCN2CCN(CC(=O)Nc3ccc(Cl)cc3)CC2)=C(O)C1	46	0	-9	-2	3	-1	·	·
COc1ccccc1/C=C/C(=O)N1CCc2cc(OC)c(OC)cc2C1C (stereo not drawn)	22	0	1	-2	8	-1	·	·
Cc1cccc(NC(=O)CCN2C(=O)c3cccc([N+](=O)[O-])c3C2=O)c1	2	0	-2	-2	31*	0	16*	29*
Cc1cccc(/C(N)=N/OC(=O)Cc2cccc3ccccc23)c1	20	1	2	3	2	-1	·	·
CN1CCC(CC(C(=O)N2CCCC2)(c2ccccc2)c2ccccc2)C1 (stereo not drawn)	·	·	·	-1	0	0	·	·
CCOc1ccccc1OCCCC(=O)N1CCN(S(=O)(=O)c2ccc(Cl)cc2)CC1	·	1	·	-1	2	0	·	·
O=C(Nc1ccc(CSc2ccccc2)cc1)c1ccccc1	4	-8	1	-2	5	0	·	·
O=C(OCc1ccccc1)N1CCC2CC1c1c(Cl)cccc12 (stereo not drawn)	·	·	·	3	30*	-1	-2	-10
O=C(Nc1cc(C(F)(F)F)ccc1N1CCOCC1)c1c(F)c(F)c(F)c(F)c1F	10	2	4	-1	30*	-1	16*	46*
COc1ccc(-c2cc(-c3ccccc3)c(C#N)c(S(C)(=O)=O)n2)cc1	7	-1	12	0	30*	-3	17*	48*
CN(c1ccc(OCC(=O)OCC(=O)Nc2ccccc2)cc1)S(=O)(=O)c1cccs1	9	1	2	-1	31*	-1	14*	37*
Cc1cc(C)n2c(Nc3c(C)cccc3C)c(CC(C)C)nc2n1	·	·	·	·	·	-1	·	·
COc1ccc2c(C#CCCO)c(-c3ccc(S(C)(=O)=O)cc3)sc2c1	25	0	·	8	36*	-1	-5	5
COc1cccc2[nH]c3c(Cl)ncnc3c12	17	1	18	-1	29*	2	8	27
NC(Cc1ccccc1)c1csc(Nc2nncc3ccccc23)n1 (stereo not drawn)	·	·	·	2	1	0	·	·
